Results taken from PubChem BioAssay AID624175 (Southern Research Specialized Biocontainment Screening …, 2012).
pIC50: −log10 of the molar value. Calls of active or inactive are those of the source.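 The calls were made as follows: active = inhibition of 30% or more at any tested concentration; inactive = the rest.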

Each compound was assayed against Leucine aminopeptidase (Plasmodium falciparum (isolate 3D7)) (UniProt Q8IL11) (assay: PFM17LAP inhibitors, dose response, selectivity assay for PFM18AAP inhibitor project, biochemical, QFRET, H-Leu-NHMec substrate, set 3 (AID 624175)). Settings: recombinant PfM17LAP, H-Leu-NHMec fluorogenic cleavage.
Leucine aminopeptidase (Plasmodium falciparum (isolate 3D7)), sequence (Q8IL11 whole entry, looked up): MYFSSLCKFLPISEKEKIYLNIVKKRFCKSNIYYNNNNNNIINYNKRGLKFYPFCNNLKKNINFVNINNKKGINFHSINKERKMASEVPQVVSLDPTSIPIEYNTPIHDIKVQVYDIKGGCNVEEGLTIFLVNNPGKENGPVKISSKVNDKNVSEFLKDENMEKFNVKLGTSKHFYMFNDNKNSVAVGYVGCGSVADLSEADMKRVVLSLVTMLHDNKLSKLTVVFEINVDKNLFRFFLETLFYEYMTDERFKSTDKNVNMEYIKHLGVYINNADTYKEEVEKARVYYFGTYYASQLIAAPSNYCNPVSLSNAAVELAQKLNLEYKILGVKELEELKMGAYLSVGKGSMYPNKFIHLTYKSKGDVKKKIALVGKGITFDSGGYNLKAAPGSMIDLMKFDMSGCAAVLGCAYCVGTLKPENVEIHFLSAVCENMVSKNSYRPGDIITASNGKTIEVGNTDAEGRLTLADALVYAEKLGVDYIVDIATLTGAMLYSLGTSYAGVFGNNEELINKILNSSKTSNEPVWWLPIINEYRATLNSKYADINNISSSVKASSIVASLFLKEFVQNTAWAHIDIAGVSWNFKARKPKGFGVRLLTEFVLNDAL
In short: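 Detection: fluorescence of released NHMec, excitation 370 nm, emission 460 nm; System: recombinant PfM17LAP enzyme; Dosing: 10-point twofold dilution series, 100 down to 0.2 µM, 2% DMSO; Replication: each concentration tested in triplicate; Read-out: % inhibition and fitted IC50; Schedule: enzyme reaction of 90 min at room temperature.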
CC(C)(CNc1ccnc2ccccc12)c1ccc(O)c(O)c1 gave a pIC50 of 3.99.
With Oc1ccc(CCNc2ccnc3c(F)cccc23)cc1O the pIC50 was 4.45.
CN(CCc1ccc(O)c(O)c1)c1ccnc2cc(Cl)ccc12 was tested, and the pIC50 was 4.36.
Oc1ccc(C2CCCN(c3ccnc4ccccc34)C2)cc1O (centres undefined) showed a pIC50 of 4.27.
CN(CCc1ccc(O)c(O)c1)c1ncnc2ccccc12 gave a pIC50 of 4.52.
In the case of Oc1ccc(C2CCN(c3ccnc4ccccc34)C2)cc1O (centres undefined), the pIC50 was 4.52.
In the case of CN(CCCc1ccc(O)c(O)c1)c1ccnc2ccccc12, the pIC50 was 4.24.
Work on CC(Cc1ccc(O)c(O)c1)Nc1ccnc2ccccc12 (centres undefined) yielded a pIC50 of 4.12.
Compound Oc1ccc(CCCNc2c3c(nc4ccccc24)CCCC3)cc1O has a pIC50 of 4.25.
For Oc1ccc(CCNc2ccnc3cc(Cl)ccc23)cc1O, the pIC50 was 4.13.
Compound Oc1cccc(CCNc2ccnc3ccccc23)c1O has a pIC50 of 4.45.
Cc1cc(N(C)CCc2ccc(O)c(O)c2)c2ccccc2n1 gave a pIC50 of 4.32.
With Oc1ccc(C2CCN(c3ccnc4ccccc34)CC2)cc1O the pIC50 was 4.42.
For Cc1cccc2c(N(C)CCc3ccc(O)c(O)c3)ccnc12, the pIC50 was 4.26.
In the case of Cc1cccc2c(NCCc3ccc(O)c(O)c3)ccnc12, the pIC50 was 4.19.
CN(CCc1ccc(O)c(O)c1)c1ccnc2c(F)cccc12 showed a pIC50 of 4.46.

Same assay, conditions: recombinant PfM17LAP, H-Leu-NHMec fluorogenic cleavage; at 50 µM (top of the series)
With CCN(CC)Cc1cc(Nc2ccnc3cc(Cl)ccc23)ccc1O the inhibition was “inactive”.

Same assay, conditions: recombinant PfM17LAP, H-Leu-NHMec fluorogenic cleavage; at 100 µM (top of the series)
For COc1ccc(CCNc2ccnc3cc(Cl)ccc23)cc1OC, the inhibition was “inactive”.
COc1ccc(C2CCN(c3ccnc4ccccc34)C2)cc1OC (centres undefined) was tested, and the inhibition was “inactive”.
COc1ccc(CCN(C)c2c3ccccc3nc3ccccc23)cc1OC was tested, and the inhibition was “inactive”.
For COc1ccc(C2CCN(c3ccnc4ccccc34)CC2)cc1OC, the inhibition was “inactive”.
For COc1ccc(CCNc2ncnc3ccccc23)cc1OC, the inhibition was “inactive”.
With COc1ccc(CCNC(=O)c2cc(C)ccc2N)cc1OC the inhibition was “inactive”.
For COc1cc(Br)c(CCNc2c3c(nc4ccccc24)CCCC3)cc1OC, the inhibition was “inactive”.
COc1ccc(CCNc2c3c(nc4ccc(C)cc24)CCCC3)cc1OC was tested, and the inhibition was “inactive”.
COc1ccc(CCN(C)c2ccnc3cc(Cl)ccc23)cc1OC was tested, and the inhibition was “inactive”.
For COc1ccc(CCNc2cc(C)nc3ccccc23)cc1OC, the inhibition was “inactive”.
With CCOc1ccc2nccc(N(C)CCc3ccc(OC)c(OC)c3)c2c1 the inhibition was “inactive”.
For COc1ccc(CCN(C)c2cc(C)nc3ccccc23)cc1OC, the inhibition was “inactive”.
For COc1cc(Br)c(CCNc2ccnc3ccccc23)cc1OC, the inhibition was “inactive”.
For COc1ccc(CCN(C)c2ccnc3c(C)cccc23)cc1OC, the inhibition was “inactive”.
For COc1ccc(CCN(C)c2ccnc3c(F)cccc23)cc1OC, the inhibition was “inactive”.
Clc1c2c(nc3ccccc13)CCCC2 was tested, and the inhibition was “inactive”.
COc1ccc(CCCN(C)c2c3ccccc3nc3ccccc23)cc1OC was tested, and the inhibition was “inactive”.
With CN(CCCc1ccc(O)c(O)c1)c1c2ccccc2nc2ccccc12 the inhibition was “inactive”.
For COc1ccc(CCNc2ccnc3c(C)cccc23)cc1OC, the inhibition was “inactive”.
With CN(CCc1ccc(O)c(O)c1)c1c2ccccc2nc2ccccc12 the inhibition was “inactive”.
In the case of COc1ccc(CCN(C)c2ncnc3ccccc23)cc1OC, the inhibition was “inactive”.
In the case of COc1ccc(CCNc2ccnc3c(F)cccc23)cc1OC, the inhibition was “inactive”.
CCN(CCc1ccc(OC)c(OC)c1)c1c2ccccc2nc2ccccc12 was tested, and the inhibition was “inactive”.
For COc1ccc(CCCNc2c3c(nc4ccccc24)CCCC3)cc1OC, the inhibition was “inactive”.
For CCOc1ccc2nccc(NCCc3ccc(OC)c(OC)c3)c2c1, the inhibition was “inactive”.
With Nc1c2ccccc2nc2ccccc12 the inhibition was “inactive”.
With COc1cc(Br)c(CCNc2c3ccccc3nc3ccccc23)cc1OC the inhibition was “inactive”.
